For 75 compounds, ID50 and ED50 results are on record in ChEMBL document CHEMBL1125836, “Disubstituted tetrahydrofurans and dioxolanes and PAF antagonists” (J Med Chem, 1991).

“And” between values parts separate entries of the source, which are not always exact repeats. Identical values can stand only once.

Experiment [1] has as its target Platelet-activating factor receptor (Rattus norvegicus) (UniProt P46002). Put plainly: Activity expressed as the dose required to reduce the lowering of the arterial blood pressure caused by PAF by 50%. It is filed as functional. To be noted: Artery. Put shortly: (§1)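 Male Sprague-Dawley rats (180–220 g) anesthetized with sodium pentobarbital (50 mg/kg ip). Carotid arterial pressure was recorded. Compound was given iv in saline (1 mL/kg) via femoral vein 3 min before PAF (0.5 μg/kg iv); vehicle controls.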

The species named for a further experiment is Rattus norvegicus. Put plainly: Activity expressed as the dose required to reduce the lowering of the arterial blood pressure caused by PAF by 50%. The conditions noted are these: Artery, read-out: ID50 (the source's name). In kind it is functional. Summed up:
as §1

Platelet-activating factor receptor (Rattus norvegicus), sequence (P46002 whole entry): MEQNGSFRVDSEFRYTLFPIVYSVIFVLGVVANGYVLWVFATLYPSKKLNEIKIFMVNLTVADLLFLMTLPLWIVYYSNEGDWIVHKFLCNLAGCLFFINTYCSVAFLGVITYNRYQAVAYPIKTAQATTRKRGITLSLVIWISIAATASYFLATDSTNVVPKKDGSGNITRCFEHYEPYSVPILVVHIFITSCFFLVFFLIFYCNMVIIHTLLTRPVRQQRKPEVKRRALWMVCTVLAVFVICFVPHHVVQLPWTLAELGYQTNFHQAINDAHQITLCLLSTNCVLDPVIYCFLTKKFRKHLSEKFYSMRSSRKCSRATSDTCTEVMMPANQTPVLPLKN

In experiment [1], `CCCCCCCCCCCCCCC1COC(COP(=O)([O-])OCC[n+]2ccccc2)C1` (stereo not given) returned an ID50 above 5 mg/kg.
For the compound `CCCCCCCCCCCCCCCCCC1OCC(COCCCCCCCC[n+]2ccsc2)O1.Cc1ccc(S(=O)(=O)[O-])cc1` (stereo not given), the ED50 in the experiment listed under Rattus norvegicus was above 5 mg/kg.
For `CCCCCCCCCCCCCCCCCCOCC1OCC(COC(=O)N(Cc2cccc[n+]2CC)C(C)=O)O1` (stereo not given), the ID50 in experiment [1] was determined as 0.041 mg/kg.
Consider `CCCCCCCCCCCCCCCCCC1CCC(COC(=O)N(Cc2cccc[n+]2CC)C(C)=O)O1` (stereo not given), for which the ID50 in experiment [1] was determined as 0.15 mg/kg.
`CCCCCCCCCCCCCC1OCC(COC(=O)CCCCC[n+]2ccsc2)O1` (stereo not given) registered an ID50 in experiment [1] above 5 mg/kg.
In turn, `CCCCCCCCCCCCCCCCCC1OCC(COCCCC[n+]2ccsc2)O1` (stereo not given) gave an ID50 in experiment [1] above 5 mg/kg.
Same read-out and setting: as for `CCCCCCCCCCCCCCC1COC(COCCCCCC[n+]2ccsc2)C1` (stereo in doubt; form 1), the figure is 2.5 mg/kg; as for `CCCCCCCCCCCCCCCCCCOCC1CC(COCCCCCCC[n+]2ccsc2)CO1` (stereo not given), 2.1 mg/kg; as for `CCCCCCCCCCCCCCCCCCOCC1CC(COC(=O)CCCCC[n+]2ccsc2)CO1` (stereo not given), 1.1 mg/kg.
With `CCCCCCCCCCCCCCCCOCC1COC(COC(=O)N(Cc2cccc[n+]2CC)C(C)=O)C1` (stereo not given), the ID50 in experiment [1] is 0.044 mg/kg and 0.035 mg/kg.
On the same count and under the same terms, as for `CCCCCCCCCCCCCCCCOCC1COC(COC(=O)NCCc2cccc[n+]2CC)C1` (stereo not given), the figure is above 5 mg/kg; as for `CCCCCCCCCCCCCCCCCCOCC1COC(COC(=O)NCc2cc[n+](CC)cc2)C1` (stereo not given), above 5 mg/kg; as for `CCCCCCCCCCCCCCCCCC1OCC(COP(=O)([O-])OCC[n+]2ccccc2)O1` (stereo not given), above 5 mg/kg.
Still for that read-out and setting: the value for `CCCCCCCCCCCCCCC1COC(COC(=O)N(Cc2cccc[n+]2CC)C(C)=O)C1` (stereo not given) was 0.24 mg/kg.
Turning to `CCCCCCCCCCCCCCCC1OCC(COC(=O)CCCCC[n+]2ccsc2)O1` (stereo not given), the ID50 in experiment [1] is 0.86 mg/kg.
Same read-out and setting: the value for `CCCCCCCCCCCCCCCCOCC1COC(COC(=O)NCc2cccc[n+]2CC)C1` (stereo not given) was above 5 mg/kg; that for `CCCCCCCCCCCCCCCCCCNC(=O)OCC(COC(=O)N(Cc1cccc[n+]1CC)C(C)=O)OC` (stereo not given) was 0.0078 mg/kg and 0.011 mg/kg; that for `CCCCCCCCCCCCCCCCCC1OCC(COC(=O)N(Cc2cccc[n+]2CC)C(C)=O)O1` (stereo not given) was 0.24 mg/kg.
In turn, `CCCCCCCCCCCCCCCCOCC1COC(COC(=O)N(Cc2ccccn2)C(C)=O)C1` (stereo not given) showed an ID50 in experiment [1] above 5 mg/kg.
Still for that read-out and setting: as for `CCCCCCCCCCCCCCCNC(=O)OCC1COC(COC(=O)N(Cc2cccc[n+]2CC)C(C)=O)C1` (stereo not given), the figure is 0.067 mg/kg and 0.033 mg/kg; as for `CCCCCCCCCCCCCCOCC1COC(COCCCCCC[n+]2ccsc2)C1` (stereo not given), 3.1 mg/kg; as for `CCCCCCCCCCCCCCCCCCCC1OCC(COC(=O)CCCCC[n+]2ccsc2)O1` (stereo not given), 5.1 mg/kg.
`CCCCCCCCCCCCCCCNC(=O)OCC1CC(COC(=O)N(Cc2cccc[n+]2CC)C(C)=O)CO1` (stereo not given): the ID50 in experiment [1] was determined as 0.049 mg/kg.
Same read-out and setting: the value for `CCCCCCCCCCCCCCCCOCC1COC(COC(=O)N(Cc2cccc[n+]2CC)C(=O)OCC)C1` (stereo not given) was 0.035 mg/kg; that for `CCCCCCCCCCCCCCCNC(=O)OCC1CC(COC(=O)N(Cc2cccc[n+]2CC)C(C)=O)CO1` (stereo in doubt; form 2) was 0.042 mg/kg.
Take `CCCCCCCCCCCCCCCCOCC1COC(COCCCCCC[n+]2ccsc2)C1` (stereo not given): the ID50 in experiment [1] was found to be 1.2 mg/kg.
`CCCCCCCCCCCCCCC1COC(COP(=O)([O-])OCC[N+](C)(C)C)C1` (stereo not given) yielded an ID50 in experiment [1] above 5 mg/kg.
In the case of `CC1OCC(COC(=O)CCCCC[n+]2ccsc2)O1.Cc1ccc(S(=O)(=O)[O-])cc1` (stereo not given), in the experiment listed under Rattus norvegicus, the ED50 is above 5 mg/kg.
The compound `CCCCCCCCCCCCCCCCCCOCC1COC(COC(=O)N(Cc2ccc[n+](CC)c2)C(C)=O)C1` (stereo not given) showed an ID50 in experiment [1] above 5 mg/kg.
In experiment [1], `CCCCCCCCCCCCCCCC1CCC(COC(=O)CCCCC[n+]2ccsc2)O1` (stereo not given) returned an ID50 of 1.2 mg/kg.
On the same count and under the same terms, the value for `CCCCCCCCCCCCCCCCOCC1OCC(COCCCC[n+]2ccsc2)O1` (stereo not given) was 2.7 mg/kg; that for `CCCCCCCCCCCCCCCCOCC1OCC(COC(=O)N(Cc2cccc[n+]2CC)C(C)=O)O1` (stereo not given) was 0.024 mg/kg.
Still for that read-out and setting: as for `CCCCCCCCCCCCCCCCCCOCC1CC(COCCCCC[n+]2ccsc2)CO1` (stereo not given), the figure is 2.5 mg/kg.
In experiment [1], `CCCCCCCCCCCCCCCC1CCC(COC(=O)N(Cc2cccc[n+]2CC)C(C)=O)O1` (stereo not given) registered an ID50 of 0.15 mg/kg.
Same read-out and setting: as for `CCCCCCCCCCCCCCCCCCC1COC(COC(=O)N(Cc2cccc[n+]2CC)C(C)=O)C1` (stereo not given), the figure is 0.23 mg/kg; as for `CCCCCCCCCCCCCCCCCC1OCC(COCCCCCC[N+](C)(C)C)O1` (stereo not given), above 5 mg/kg.
Still for that read-out and setting: as for `CCCCCCCCCCCCCCCCCCOCC1COC(COC(=O)N(Cc2cc[n+](CC)cc2)C(C)=O)C1` (stereo not given), the figure is 1.6 mg/kg.
The same measure, in the same setting: as for `CCCCCCCCCCCCCCOCC1COC(COC(=O)N(Cc2cccc[n+]2CC)C(C)=O)C1` (stereo not given), the figure is 0.087 mg/kg; as for `CCCCCCCCCCCCCCCCCCOCC1COC(COC(=O)N(Cc2cccc[n+]2CC)C(C)=O)C1` (stereo not given), 0.035 mg/kg; as for `CCCCCCCCCCCCCCCCOCC1COC(COC(=O)N(CCc2cccc[n+]2CC)C(C)=O)C1` (stereo not given), above 5 mg/kg.
As for `CCCCCCCCCCCCCCC1COC(COCCCCCCC[n+]2ccsc2)C1` (stereo not given), the ID50 in experiment [1] worked out at 1.5 mg/kg.
On the same count and under the same terms, as for `CCCCCCCCCCCCCCCCCCOCC1COC(COC(=O)N(Cc2cccc[n+]2CC)C(C)=O)O1` (stereo not given), the figure is 0.017 mg/kg; as for `CCCCCCCCCCCCCCCC1CCC(COCCCCCC[n+]2ccsc2)O1` (stereo not given), 2 mg/kg.
In turn, `CCCCCCCCCCCCCCC1COC(COCCCCCC[N+](C)(C)C)C1` (stereo not given) registered an ID50 in experiment [1] above 5 mg/kg.
On the same count and under the same terms, the value for `CCCCCCCCCCCCCCCCCC1OCC(COCCCCCC[N+]2(C)CCOCC2)O1` (stereo not given) was above 5 mg/kg.
In the case of `CCCCCCCCCCCCCCOCC1COC(COCCCCCCC[n+]2ccsc2)C1` (stereo not given), in experiment [1], the ID50 was 1.4 mg/kg.
For `CCCCCCCCCCCCCCCCOCC1CC(COC(=O)N(Cc2cccc[n+]2CC)C(C)=O)CO1` (stereo not given), the ID50 in experiment [1] was 0.027 mg/kg and 0.02 mg/kg.
Same read-out and setting: the value for `CCCCCCCCCCCCCCCCOCC1OCC(COCCCCCC[n+]2ccsc2)O1` (stereo not given) was 1.8 mg/kg.
On the same count and under the same terms, the value for `CCCCCCCCCCCCCCCCOCC1COC(COC(=O)N(C(C)=O)c2cc[n+](CC)cc2)C1` (stereo not given) was above 5 mg/kg.
Take `CCCCCCCCCCCCOCC1COC(COCCCCCCC[n+]2ccsc2)C1` (stereo not given): in experiment [1], the ID50 was found to be 3.7 mg/kg.
Still for that read-out and setting: as for `CCCCCCCCCCCCCCCCCC1COC(COC(=O)N(Cc2cccc[n+]2CC)C(C)=O)O1` (stereo not given), the figure is 0.074 mg/kg; as for `CCCCCCCCCCCCCCCCCC1OCC(COC(=O)CCCCC[n+]2ccsc2)O1` (stereo not given), 0.88 mg/kg; as for `CCCCCCCCCCCCCCOCC1COC(COC(=O)N(Cc2cccc[n+]2CC)C(C)=O)O1` (stereo not given), 0.2 mg/kg.
For the compound `CCCCCCCCCCCCCCC1COC(COCCCCCCCC[n+]2ccsc2)C1` (stereo not given), the ID50 in experiment [1] was found to be 2.3 mg/kg.
In turn, `CCCCCCCCCCCCCCCCOCC1COC(COC(=O)N(Cc2cccc[n+]2C)C(C)=O)C1` (stereo not given) returned an ID50 in experiment [1] of 0.24 mg/kg.
The same measure, in the same setting: as for `CCCCCCCCCCCCCCCCCC1OCC(COCCCCCC[n+]2cscc2C)O1` (stereo not given), the figure is 3.1 mg/kg; as for `CCCCCCCCCCCCCCCCCC1OCC(COCCCCCC[n+]2cccc3ccccc32)O1` (stereo not given), 3.8 mg/kg.
In the case of `CCCCCCCCCCCCCCC1COC(COC(=O)CCCCC[n+]2ccsc2)C1.Cc1ccc(S(=O)(=O)[O-])cc1` (stereo not given), the ED50 in the experiment listed under Rattus norvegicus is above 5 mg/kg.
Compound `CCCCCCCCCCCCCCCCCC1CC(COC(=O)N(Cc2cccc[n+]2CC)C(C)=O)CO1` (stereo not given) showed an ID50 in experiment [1] of 0.052 mg/kg.
On the same count and under the same terms, the value for `CCCCCCCCCCCCCCCNC(=O)OCC1CC(COC(=O)N(Cc2cccc[n+]2CC)C(C)=O)CO1` (stereo in doubt; form 1) was 0.057 mg/kg; that for `CCCCCCCCCCCCCCCCOCC1CC(COCCCCCC[n+]2ccsc2)CO1` (stereo not given) was 1.8 mg/kg; that for `CCCCCCCCCCCCCCCCCCOCC1COC(COC(=O)CCCCC[n+]2ccsc2)C1` (stereo not given) was 2.4 mg/kg.
The compound `CCCCCCCCCCCCCCCCC1COC(COCCCCCCC[n+]2ccsc2)C1` (stereo not given) had an ID50 in experiment [1] of 2 mg/kg.
In experiment [1], `CCCCCCCCCCCCCCCCOCC1OCC(COC(=O)CCCCC[n+]2ccsc2)O1` (stereo not given) returned an ID50 of 1.1 mg/kg.
Same read-out and setting: the value for `CCCCCCCCCCCCCCCCCC1OCC(COCCCCCC[n+]2ccsc2)O1` (stereo not given) was 1.3 mg/kg; that for `CCCCCCCCCCCCCCCCOCC1COC(COC(=O)N(C(C)=O)c2ccc[n+](CC)c2)C1` (stereo not given) was 0.13 mg/kg; that for `CCCCCCCCCCCCCCCCCC1OCC(COCCCCCC[n+]2ccccc2)O1` (stereo not given) was above 5 mg/kg.
`CCCCCCCCCCCCCCCCCCOCC1COC(COC(=O)Nc2cc[n+](CC)cc2)C1` (stereo not given) displayed an ID50 in experiment [1] above 5 mg/kg.
Still for that read-out and setting: the value for `CCCCCCCCCCCCCCC1COC(COCCCC[n+]2ccsc2)C1` (stereo not given) was above 5 mg/kg; that for `CCCCCCCCCCCCCCCCCC1OCC(COP(=O)([O-])OCC[N+](C)(C)C)O1` (stereo not given) was above 5 mg/kg; that for `CCCCCCCCCCCCCCC1COC(COCCCCCC[n+]2cccc3ccccc32)C1` (stereo not given) was 3 mg/kg.
`CCCCCCCCCCCCCCC1COC(COCCCCCC[n+]2ccsc2)C1` (stereo in doubt; form 2) registered an ID50 in experiment [1] of 2.9 mg/kg.
The compound `CCCCCCCCCCCCCCCCOCC1COC(COC(=O)CCCCC[n+]2ccsc2)C1` (stereo not given) had an ID50 in experiment [1] of 1.7 mg/kg.
Still for that read-out and setting: the value for `CCCCCCCCCCCCCCCCOCC1CCC(COC(=O)N(Cc2cccc[n+]2CC)C(C)=O)O1` (stereo not given) was 0.036 mg/kg.
On to `CCCCCCCCCCCCCCCCOCC1COC(COC(=O)N(Cc2cccc[n+]2CC)C(C)=O)O1` (stereo not given), for which the ID50 in experiment [1] was 0.057 mg/kg and 0.029 mg/kg.
